11 compounds from article PMC10896134 (Pharmaceutical Biology, 2024) can be followed below.

Assay in all cases: Antiproliferation assay
Format in all cases: cell-based

The test system of assay [1] is A549. As to conditions: Homo sapiens, A549, 24 h, read-out: IC50 = mean ± SD, A549. In a few lines:
(§1)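 Cell lines were grown at 37 °C under 5% CO2 in their own media: A549 in DMEM/F12, H446 in RPMI 1640, and HeLa, MCF-7, L02 and BEAS-2B in high-glucose DMEM with L-glutamine, with 10% FBS and penicillin/streptomycin. Cells were seeded in 96-well plates and exposed to test compounds or reference agents at 37 °C for 24 h. CCK-8 was added for 2 h and absorbance read at 450 nm.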

Assay [2] concerns Hela. Particulars: Homo sapiens, 24 h, read-out: IC50 = mean ± SD, Hela. In outline: as §1
The subject of assay [3] is MCF-7. Particulars: Homo sapiens, MCF7, 24 h, read-out: IC50 = mean ± SD, MCF-7. In a few lines: as §1
Assay [4] concerns H446. As to conditions: Homo sapiens, NCI-H446, 24 h, read-out: IC50 = mean ± SD, H446. In outline:
as §1

Assay [5] relates to L02. As to conditions: Homo sapiens, L02, 24 h, read-out: IC50 = mean ± SD, L02. In a few lines: as §1
For assay [6], the system named is BEAS-2B. Particulars: Homo sapiens, 24 h, read-out: IC50 = mean ± SD, BEAS-2B. In outline: as §1

The term IC50 denotes the midpoint of a concentration-inhibition curve. Regarding `COc1cc([C@@H]2c3cc4c(cc3[C@H](OC(=O)CCCc3ccc(NS(=O)(=O)c5ccccc5)cc3)[C@H]3COC(=O)[C@H]23)OCO4)cc(OC)c1OC` [Compound E1, (5R,5aR,8aR,9R)-8-oxo-9-(3,4,5-trimethoxyphenyl)-5,5a,6,8,8a,9-hexahydrofuro [3′,4′:6,7]naphtho[2,3-d][1,3]dioxol-5-yl 4-(4-(phenylsulfonamido)phenyl)butanoate], the IC50 in assay [1] is 2.73 ± 0.36 µM; in assay [2], > 100 µM; in assay [3] it was 25 ± 1.11 µM; in assay [4], 22.9 ± 1.33 µM; in assay [5] it was > 100 µM; in assay [6] it was 83.6 ± 1.85 µM.
As to `CCCc1ccc(S(=O)(=O)Nc2ccc(CCCC(=O)O[C@H]3c4cc5c(cc4[C@@H](c4cc(OC)c(OC)c(OC)c4)[C@H]4C(=O)OC[C@@H]43)OCO5)cc2)cc1` [Compound E3, (5R,5aR,8aR,9R)-8-oxo-9-(3,4,5-trimethoxyphenyl)-5,5a,6,8,8a,9-hexahydrofuro [3′,4′:6,7]naphtho[2,3-d][1,3]dioxol-5-yl4-(4-((4-propylphenyl)sulfonamido)phenyl)butanoate], the IC50 in assay [1] is 17.8 ± 1.11 µM; in assay [2], 39.2 ± 0.56 µM; in assay [3] it was 18.7 ± 0.95 µM; in assay [4], 11 ± 0.47 µM; in assay [5], > 100 µM; in assay [6], 73.6 ± 1.35 µM.
For `COc1cc([C@@H]2c3cc4c(cc3[C@H](OC(=O)CCCc3ccc(NS(=O)(=O)c5ccc(Br)cc5)cc3)[C@H]3COC(=O)[C@H]23)OCO4)cc(OC)c1OC` [Compound E4, (5R,5aR,8aR,9R)-8-oxo-9-(3,4,5-trimethoxyphenyl)-5,5a,6,8,8a,9-hexahydrofuro [3′,4′:6,7]naphtho[2,3-d][1,3]dioxol-5-yl4-(4-((4-bromophenyl)sulfonamido)phenyl)butanoate], the IC50 was 2.57 ± 0.98 µM in assay [1]; 18.4 ± 0.22 µM in assay [2]; 70.91 ± 0.47 µM in assay [3]; 17.4 ± 0.95 µM in assay [4]; > 100 µM in assay [5]; > 100 µM in assay [6].
Consider `COc1cc([C@@H]2c3cc4c(cc3[C@H](OC(=O)CCCc3ccc(NS(=O)(=O)c5cccc(F)c5)cc3)[C@H]3COC(=O)[C@H]23)OCO4)cc(OC)c1OC` [Compound E6, (5R,5aR,8aR,9R)-8-oxo-9-(3,4,5-trimethoxyphenyl)-5,5a,6,8,8a,9-hexahydrofuro [3′,4′:6,7]naphtho[2,3-d][1,3]dioxol-5-yl4-(4-((3-fluorophenyl)sulfonamido)phenyl)butanoate], for which the IC50 in assay [1] is 1.08 ± 0.32 µM; in assay [2], 12.7 ± 0.69 µM; in assay [3] it was 25.9 ± 1.34 µM; in assay [4] it was 6.07 ± 0.25 µM; in assay [5], > 100 µM; in assay [6], 94.3 ± 2.66 µM.
As for `COc1cc([C@@H]2c3cc4c(cc3[C@H](OC(=O)CCCc3ccc(NS(=O)(=O)c5ccccc5F)cc3)[C@H]3COC(=O)[C@H]23)OCO4)cc(OC)c1OC` [Compound E7, (5R,5aR,8aR,9R)-8-oxo-9-(3,4,5-trimethoxyphenyl)-5,5a,6,8,8a,9-hexahydrofuro [3′,4′:6,7]naphtho[2,3-d][1,3]dioxol-5-yl4-(4-((2-fluorophenyl)sulfonamido)phenyl)butanoate], the 50% inhibitory concentration (IC50) in assay [1] was 20.2 ± 0.79 µM; in assay [2], 13.6 ± 0.71 µM; in assay [3] it was 18.9 ± 0.81 µM; in assay [4] it was > 100 µM; in assay [5] it was > 100 µM; in assay [6], > 100 µM.
Regarding `COc1cc([C@@H]2c3cc4c(cc3[C@H](OC(=O)CCCc3ccc(NS(=O)(=O)c5ccc(C(F)(F)F)cc5)cc3)[C@H]3COC(=O)[C@H]23)OCO4)cc(OC)c1OC` [Compound E8, (5R,5aR,8aR,9R)-8-oxo-9-(3,4,5-trimethoxyphenyl)-5,5a,6,8,8a,9-hexahydrofuro [3′,4′:6,7]naphtho[2,3-d][1,3]dioxol-5-yl4-(4-((4-(trifluoromethyl)phenyl)sulfonamido)phenyl)butanoate], the IC50 is 19.5 ± 1.09 µM in assay [1]; 51.8 ± 1.27 µM in assay [2]; 21.2 ± 0.52 µM in assay [3]; 29.18 ± 0.29 µM in assay [4]; > 100 µM in assay [5]; > 100 µM in assay [6].
Turning to `COc1cc([C@@H]2c3cc4c(cc3[C@H](OC(=O)CCCc3ccc(NS(=O)(=O)c5ccc(F)cc5F)cc3)[C@H]3COC(=O)[C@H]23)OCO4)cc(OC)c1OC` [Compound E9, (5R,5aR,8aR,9R)-8-oxo-9-(3,4,5-trimethoxyphenyl)-5,5a,6,8,8a,9-hexahydrofuro [3′,4′:6,7]naphtho[2,3-d][1,3]dioxol-5-yl4-(4-((2,4-difluorophenyl)sulfonamido)phenyl)butanoate], the 50% inhibitory concentration (IC50) was 0.55 ± 0.17 µM in assay [1]; 62 ± 1.58 µM in assay [2]; 4.97 ± 0.53 µM in assay [3]; 9.27 ± 0.74 µM in assay [4]; > 100 µM in assay [5]; 99.3 ± 3.53 µM in assay [6].
In the case of `COc1cc([C@@H]2c3cc4c(cc3[C@H](OC(=O)CCCc3ccc(NS(=O)(=O)c5c(F)cccc5F)cc3)[C@H]3COC(=O)[C@H]23)OCO4)cc(OC)c1OC` [Compound E10, (5R,5aR,8aR,9R)-8-oxo-9-(3,4,5-trimethoxyphenyl)-5,5a,6,8,8a,9-hexahydrofuro [3′,4′:6,7]naphtho[2,3-d][1,3]dioxol-5-yl4-(4-((2,6-difluorophenyl)sulfonamido)phenyl)butanoate], the IC50 in assay [1] was 0.95 ± 0.22 µM; in assay [2], 27.5 ± 2.54 µM; in assay [3], 8.4 ± 0.79 µM; in assay [4], 7.28 ± 0.96 µM; in assay [5], > 100 µM; in assay [6], > 100 µM.
As to `COc1cc([C@@H]2c3cc4c(cc3[C@H](OC(=O)CCCc3ccc(NS(=O)(=O)c5ccccc5[N+](=O)[O-])cc3)[C@H]3COC(=O)[C@H]23)OCO4)cc(OC)c1OC` [Compound E11, (5R,5aR,8aR,9R)-8-oxo-9-(3,4,5-trimethoxyphenyl)-5,5a,6,8,8a,9-hexahydrofuro [3′,4′:6,7]naphtho[2,3-d][1,3]dioxol-5-yl4-(4-((2-nitrophenyl)sulfonamido)phenyl)butanoate], the IC50 was 27.8 ± 1.51 µM in assay [1]; 46.7 ± 2.04 µM in assay [2]; 8.07 ± 0.63 µM in assay [3]; 10.5 ± 2.08 µM in assay [4]; > 100 µM in assay [5]; > 100 µM in assay [6].
On to `COc1cc([C@@H]2c3cc4c(cc3[C@H](OC(=O)CCCc3ccc(NS(=O)(=O)c5ccc(C)cc5)cc3)[C@H]3COC(=O)[C@H]23)OCO4)cc(OC)c1OC` [Compound E12, (5R,5aR,8aR,9R)-8-oxo-9-(3,4,5-trimethoxyphenyl)-5,5a,6,8,8a,9-hexahydrofuro [3′,4′:6,7]naphtho[2,3-d][1,3]dioxol-5-yl4-(4-((4-methylphenyl)sulfonamido)phenyl)butanoate], for which the IC50 in assay [1] was 27 ± 1.33 µM; in assay [2], 36.1 ± 1.49 µM; in assay [3], 36.8 ± 0.56 µM; in assay [4], 27.2 ± 2.06 µM; in assay [5] it was > 100 µM; in assay [6], 79.3 ± 1.07 µM.
Turning to `COc1cc([C@@H]2c3cc4c(cc3[C@H](OC(=O)CCCc3ccc(NS(=O)(=O)c5cccc([N+](=O)[O-])c5)cc3)[C@H]3COC(=O)[C@H]23)OCO4)cc(OC)c1OC` [Compound E13, (5R,5aR,8aR,9R)-8-oxo-9-(3,4,5-trimethoxyphenyl)-5,5a,6,8,8a,9-hexahydrofuro [3′,4′:6,7]naphtho[2,3-d][1,3]dioxol-5-yl4-(4-((3-nitrophenyl)sulfonamido)phenyl)butanoate], the IC50 is 4.94 ± 0.42 µM in assay [1]; 51.3 ± 1.15 µM in assay [2]; 42 ± 1.35 µM in assay [3]; 9.92 ± 0.92 µM in assay [4]; 48.1 ± 1.09 µM in assay [5]; > 100 µM in assay [6].
